From ChEMBL document CHEMBL1124055, “Analogues of [(triethylsilyl)ethynyl]estradiol as potential antifertility agents” (1988)

Columns and labels:
Type in all cases: functional
Rattus norvegicus [1] = organism: Rattus norvegicus; assay: Oral antifertility potency (A) relative to ethynylestradiol (EE) in rats
Outline: (§1)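 Mated cycling adult female rats (cohabited with males on proestrus night; sperm in vaginal washings) dosed orally by gavage in sesame oil once daily for 7 consecutive days; vehicle control; 10 rats/group. Killed about day 8; uteri examined for presence and condition of conceptuses. Potency from comparison with regression line of standard ethynylestradiol.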

Rattus norvegicus [2] = organism: Rattus norvegicus; assay: Oral estrogenic potency (E) relative to ethynylestradiol (EE) in rats
Outline: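 Rats given compound orally by gavage once daily for 3 consecutive days; vehicle-only control; 10 animals/group. Autopsy 24 h after last dose; uteri excised, cleaned, blotted and weighed to nearest 0.2 mg. Regression lines for standard (ethynylestradiol) and test compound constructed and compared to derive relative potency.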

Rattus norvegicus [3] = organism: Rattus norvegicus; assay: Oral antifertility potency (A) relative to ethynylestradiol (EE) in rats.; outline: as §1

Compound | Potency (Rattus norvegicus [1]) [%] | Potency (Rattus norvegicus [2]) [%] | Potency (Rattus norvegicus [3]) [mg/kg/day]
C#C[C@]1(O)CCC2C3C=Cc4cc(O)ccc4C3CCC21C (stereo partly drawn) | 20 | 2 | –
C#C[C@]1(O)CCC2c3ccc4cc(O)ccc4c3CCC21C (stereo partly drawn) | 10 | 0.6 | –
CC[Si](C#C[C@]1(O)CCC2=C3C=Cc4cc(O)ccc4C3CCC21C)(CC)CC (stereo partly drawn) | 66 | 1 | –
C#C[C@]1(O)CC[C@H]2[C@@H]3CCc4cc(O)ccc4[C@H]3[C@@H](O)C[C@@]21C | 200 | 0.8 | –
C#C[C@]1(O)CC[C@H]2[C@@H]3CCc4ccccc4[C@H]3CC[C@@]21C | 33 | 31 | –
C#C[C@]1(O)CC[C@H]2[C@@H]3[C@H](O)Cc4cc(O)ccc4[C@H]3CC[C@@]21C | 66 | 0.1 | –
C#C[C@]1(O)CC[C@H]2[C@@H]3CCc4cc(O)c(CN(CCC)CCC)cc4[C@H]3CC[C@@]21C | – | 1.3 | >2
CC[Si](C#C[C@]1(O)CC[C@H]2[C@@H]3C[C@H](O)c4cc(O)ccc4[C@H]3CC[C@@]21C)(CC)CC | 300 | 38 | –
C#C[C@]1(O)CC[C@H]2[C@@H]3CCc4cc(O)c(OC)cc4[C@H]3CC[C@@]21C | – | 0.3 | >2
CCCN(CCC)Cc1cc2c(cc1O)CC[C@@H]1[C@@H]2CC[C@@]2(C)[C@H]1CC[C@@]2(O)C#C[Si](CC)(CC)CC | – | 0.3 | >1
CC[Si](C#C[C@]1(O)CC[C@H]2[C@@H]3CCc4ccccc4[C@H]3CC[C@@]21C)(CC)CC | 100 | 13 | –
CC[Si](C#C[C@]1(O)C(C)C[C@H]2[C@@H]3CCc4cc(O)ccc4[C@H]3CC[C@@]21C)(CC)CC (stereo partly drawn) | – | 0.2 | >0.8
CC[Si](C#C[C@]1(O)CC[C@H]2[C@@H]3CCc4cc(OC)ccc4[C@H]3CC[C@@]21C)(CC)CC | – | 1.8 | >2
C=CCc1c(O)ccc2c1CC[C@@H]1[C@@H]2CC[C@@]2(C)[C@H]1CC[C@@]2(O)C#C[Si](CC)(CC)CC | – | 0 | >3
CC[Si](C#C[C@]1(O)CC[C@H]2[C@@H]3[C@H](O)Cc4cc(O)ccc4[C@H]3CC[C@@]21C)(CC)CC | 20 | 0.3 | –
C#C[C@]1(O)CC[C@H]2[C@@H]3C[C@@H](C)c4cc(O)ccc4[C@H]3CC[C@@]21C | – | 1.8 | >0.5
C#C[C@]1(O)CC[C@H]2[C@@H]3[C@H](O)[C@H](O)c4cc(O)ccc4[C@H]3CC[C@@]21C | – | 0.3 | >0.5

Compound | Potency (Rattus norvegicus [1]) [%] | Potency (Rattus norvegicus [2]) [%] | Potency (Rattus norvegicus [3]) [mg/kg/day]
C#C[C@]1(O)CC[C@H]2[C@@H]3CCc4cc(O)c(C)cc4[C@H]3CC[C@@]21C | 40 | 5.5 | –
C#C[C@]1(O)CC[C@H]2[C@@H]3C[C@H](O)c4cc(O)ccc4[C@H]3CC[C@@]21C | – | 16 | >0.2
CC[Si](C#C[C@]1(O)CC[C@H]2[C@@H]3[C@H](O)[C@H](O)c4cc(O)ccc4[C@H]3CC[C@@]21C)(CC)CC | – | 0.6 | >0.5
CC[Si](C#C[C@]1(O)CC[C@H]2[C@@H]3CCc4cc(O)ccc4[C@H]3[C@@H](O)C[C@@]21C)(CC)CC | 64 | 14.4 | –
C#C[C@]1(O)CC(OC)[C@H]2[C@@H]3CCc4cc(OC)ccc4[C@H]3CC[C@@]21C (stereo partly drawn) | 10 | 0.8 | –
CC[Si](C#C[C@]1(O)CC[C@H]2[C@@H]3C[C@@H](O)c4cc(O)ccc4[C@H]3CC[C@@]21C)(CC)CC | 40 | 16 | –
CC[Si](C#C[C@]1(O)CC[C@H]2[C@@H]3C[C@@H](C)c4cc(O)ccc4[C@H]3CC[C@@]21C)(CC)CC | 7.5 | 0.2 | –
C#C[C@]1(O)C(C)C[C@H]2[C@@H]3CCc4cc(O)ccc4[C@H]3CC[C@@]21C (stereo partly drawn) | – | 0.5 | >2
CC[Si](C#C[C@]1(O)CC[C@H]2[C@@H]3CCc4cc(O)c(OC)cc4[C@H]3CC[C@@]21C)(CC)CC | – | 0.06 | >2.8
CC[Si](C#C[C@]1(O)CC[C@H]2[C@@H]3CCc4cc(O)ccc4[C@H]3CC[C@@]21C)(CC)CC | 600 | 37 | –
C#C[C@]1(O)CC[C@H]2[C@@H]3CCc4c(ccc(O)c4CC=C)[C@H]3CC[C@@]21C | – | 0.1 | >2
CC[Si](C#C[C@]1(O)CC(OC)[C@H]2[C@@H]3CCc4cc(OC)ccc4[C@H]3CC[C@@]21C)(CC)CC (stereo partly drawn) | – | 3 | >0.2
CC[Si](C#C[C@]1(O)CC[C@H]2[C@@H]3CCc4cc(O)c(C)cc4[C@H]3CC[C@@]21C)(CC)CC | 40 | 2.2 | –
CC[Si](C#C[C@]1(O)CCC2C3C=Cc4cc(O)ccc4C3CCC21C)(CC)CC (stereo partly drawn) | 200 | 2 | –
CC[Si](C#C[C@]1(O)CCCC2C3CCc4cc(O)ccc4C3CCC21C)(CC)CC (stereo partly drawn) | – | 0.1 | >2
C#C[C@]1(O)CC[C@H]2[C@@H]3CCc4cc(O)ccc4[C@H]3CC[C@@]21C [ETHINYL ESTRADIOL] | 100 | 100 | –
C#C[C@]1(O)CC[C@H]2[C@@H]3CCc4cc(OC)ccc4[C@H]3CC[C@@]21C [MESTRANOL] | – | 0.3 | >2
